How the values were obtained:
Glucocorticoid receptor [1] = target: T1, Glucocorticoid receptor (Homo sapiens, UniProt P04150); assay: Inhibition of transcriptional activation in CV-1 cells expressing glucocorticoid receptor; format: functional, cell-based
T1 sequence (P04150 whole entry): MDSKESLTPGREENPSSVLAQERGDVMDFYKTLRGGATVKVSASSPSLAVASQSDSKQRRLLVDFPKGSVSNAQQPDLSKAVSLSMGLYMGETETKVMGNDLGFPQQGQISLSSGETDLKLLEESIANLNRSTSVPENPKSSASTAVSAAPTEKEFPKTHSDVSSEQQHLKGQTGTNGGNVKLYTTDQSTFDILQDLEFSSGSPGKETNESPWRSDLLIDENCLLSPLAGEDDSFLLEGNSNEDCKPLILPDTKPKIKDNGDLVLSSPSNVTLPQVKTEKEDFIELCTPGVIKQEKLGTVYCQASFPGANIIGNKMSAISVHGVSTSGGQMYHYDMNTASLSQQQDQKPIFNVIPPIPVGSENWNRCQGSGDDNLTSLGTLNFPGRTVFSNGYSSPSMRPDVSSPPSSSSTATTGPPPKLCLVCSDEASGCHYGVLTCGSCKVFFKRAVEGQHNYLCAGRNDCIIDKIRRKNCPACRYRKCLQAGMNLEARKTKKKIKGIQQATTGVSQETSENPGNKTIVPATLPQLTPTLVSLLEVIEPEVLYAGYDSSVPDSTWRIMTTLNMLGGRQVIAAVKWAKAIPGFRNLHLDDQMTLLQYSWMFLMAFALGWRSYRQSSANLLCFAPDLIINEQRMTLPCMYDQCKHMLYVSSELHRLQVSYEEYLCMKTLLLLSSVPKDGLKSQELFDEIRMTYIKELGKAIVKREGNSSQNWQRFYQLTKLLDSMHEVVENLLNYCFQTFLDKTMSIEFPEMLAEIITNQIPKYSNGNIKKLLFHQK

Glucocorticoid receptor [2] = target: T1, Glucocorticoid receptor; assay: Inhibition of transcriptional repression in CV-1 cells expressing glucocorticoid receptor; format: functional, cell-based
[3] = target: T2, Progesterone receptor (Homo sapiens) (UniProt P06401); assay: In vitro binding affinity against progesterone receptor
T2 sequence (whole entry): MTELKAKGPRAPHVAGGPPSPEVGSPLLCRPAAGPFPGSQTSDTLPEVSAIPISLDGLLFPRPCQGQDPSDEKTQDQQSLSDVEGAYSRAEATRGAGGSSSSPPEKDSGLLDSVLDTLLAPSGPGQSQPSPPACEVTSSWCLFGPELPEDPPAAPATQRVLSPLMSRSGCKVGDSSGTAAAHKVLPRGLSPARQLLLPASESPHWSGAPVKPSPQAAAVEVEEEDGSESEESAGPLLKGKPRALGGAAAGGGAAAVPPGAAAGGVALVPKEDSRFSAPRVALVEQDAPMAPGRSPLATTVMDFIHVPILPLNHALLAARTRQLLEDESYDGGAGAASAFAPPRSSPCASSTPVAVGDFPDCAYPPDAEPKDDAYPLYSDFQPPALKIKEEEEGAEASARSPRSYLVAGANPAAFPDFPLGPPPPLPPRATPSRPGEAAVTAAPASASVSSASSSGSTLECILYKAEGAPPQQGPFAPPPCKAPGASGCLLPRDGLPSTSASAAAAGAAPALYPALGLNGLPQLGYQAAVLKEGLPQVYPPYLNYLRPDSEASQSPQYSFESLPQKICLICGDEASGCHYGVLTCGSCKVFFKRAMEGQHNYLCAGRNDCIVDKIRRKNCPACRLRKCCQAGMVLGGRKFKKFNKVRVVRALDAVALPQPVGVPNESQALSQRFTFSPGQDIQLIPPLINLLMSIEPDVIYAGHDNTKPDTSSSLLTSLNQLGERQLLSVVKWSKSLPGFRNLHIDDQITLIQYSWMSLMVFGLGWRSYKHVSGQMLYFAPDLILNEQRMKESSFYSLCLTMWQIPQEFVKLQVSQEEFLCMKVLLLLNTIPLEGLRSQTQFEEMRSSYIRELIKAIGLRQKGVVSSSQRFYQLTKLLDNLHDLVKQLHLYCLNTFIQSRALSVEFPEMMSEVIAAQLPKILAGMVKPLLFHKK
Method in brief: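 Competition binding assay against progesterone receptor. Replicates vary by value: single experiments in triplicate; two experiments with triplicate determinations (with standard deviation); or at least three separate experiments in triplicate (mean ± SEM).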

Cell line [4] = assay: Effective concentration for transcriptional activation of aromatase in Human cell native protein assay; format: functional, cell-based
Cell line [5] = assay: Effective concentration of compound for transcriptional activation of TAT in Human cell native protein assay; format: functional, cell-based
Cell line [6] = assay: Effective concentration of compound for transcriptional activation of osteocalcin in Human cell native protein assay; format: functional, cell-based
Cell line [7] = assay: Efficacy for transcriptional repression of IL-6 in Human cell native protein assay expressed as percentage of the maximal response of Dexamethasone; format: functional
Cell line [8] = assay: Efficacy for transcriptional […] of PGE-2 in Human cell native protein assay expressed as percentage of the maximal response of Dexamethasone; format: functional
Cell line [9] = assay: Efficacy for transcriptional activation of TAT in Human cell native protein assay expressed as percentage of the maximal response of Dexamethasone; format: functional
Cell line [10] = assay: Efficacy for transcriptional activation of aromatase in Human cell native protein assay expressed as percentage of the maximal response of Dexamethasone; format: functional
Cell line [11] = assay: Efficacy for transcriptional activation of collagenase in Human cell native protein assay expressed as percentage of the maximal response of Dexamethasone; format: functional
Cell line [12] = assay: Effective concentration of compound for transcriptional repression of IL-6 in Human cell native protein assay
Cell line [13] = assay: Effective concentration of compound for transcriptional repression of PGE-2 in Human cell native protein assay
Cell line [14] = assay: Effective concentration of compound for transcriptional repression of collagenase in Human cell native protein assay
Cell line [15] = assay: Efficacy for transcriptional repression of osteocalcin in Human cell native protein assay expressed as percentage of the maximal response of Dexamethasone
Progesterone receptor = target: T3, Progesterone receptor (Homo sapiens, UniProt P06401); assay: Inhibition of transcriptional activation in cells expressing progesterone receptor isoform B; format: functional
T3 sequence (P06401 whole entry): T2 sequence (whole entry)

[16] = target: T2, Progesterone receptor (Homo sapiens); assay: Transcriptional activation in cells expressing progesterone receptor isoform B compared to progesterone; format: functional

| SMILES | IC50 (Glucocorticoid receptor [1]) | IC50 (Glucocorticoid receptor [2]) | Activity [3] | further results |
| --- | --- | --- | --- | --- |
| C=C1CCCCC1C1Oc2cccc(OC)c2-c2ccc3c(c21)C(C)=CC(C)(C)N3 (centres undefined) | > 5000 nM | 320 nM | > 5000 nM |  |
| COc1cccc2c1-c1ccc3c(c1C(CC=C1CCCC1)O2)C(C)=CC(C)(C)N3 (centres undefined) | > 5000 nM | 217 nM | > 5000 nM |  |
| COc1cccc2c1-c1ccc3c(c1[C@@H]([C@@H]1C=C(C)CCC1)O2)C(C)=CC(C)(C)N3 | > 5000 nM | > 5000 nM | > 5000 nM |  |
| C[C@]12C=CC(=O)C=C1CC[C@@H]1[C@@H]2[C@@H](O)C[C@@]2(C)[C@H]1CC[C@]2(O)C(=O)CO [PREDNISOLONE] |  |  | > 5000 nM | EC50 (Cell line [4]): 45 nM; EC50 (Cell line [5]): 48 nM; EC50 (Cell line [6]): 32 nM; Efficacy (Cell line [7]): 98%; Efficacy (Cell line [8]): 100%; Efficacy (Cell line [9]): 95%; Efficacy (Cell line [10]): 96%; Efficacy (Cell line [11]): 98%; EC50 (Cell line [12]): 3.6 nM; EC50 (Cell line [13]): 2 nM; EC50 (Cell line [14]): 0.4 nM; Efficacy (Cell line [15]): 94% |
| COc1cccc2c1-c1ccc3c(c1C(C1C=C(C)CCC1)O2)C(C)=CC(C)(C)N3 (centres undefined) | 15 nM | 7 nM | 980 nM |  |
| C=C(CC1Oc2cccc(OC)c2-c2ccc3c(c21)C(C)=CC(C)(C)N3)C(=O)OC (centres undefined) | > 5000 nM | > 5000 nM | > 5000 nM |  |
| COc1cccc2c1-c1ccc3c(c1[C@@H]([C@H]1C=C(C)CCC1)O2)C(C)=CC(C)(C)N3 | > 5000 nM | 440 nM | > 5000 nM |  |
| COc1cccc2c1-c1ccc3c(c1[C@H]([C@@H]1C=C(C)CCC1)O2)C(C)=CC(C)(C)N3 | > 5000 nM | 5.8 nM | 430 nM | EC50 (Cell line [4]): 59 nM; EC50 (Cell line [5]): 290 nM; EC50 (Cell line [6]): 54 nM; Efficacy (Cell line [7]): 90%; Efficacy (Cell line [8]): 95%; Efficacy (Cell line [9]): 67%; Efficacy (Cell line [10]): 43%; Efficacy (Cell line [11]): 97%; IC50 (Progesterone receptor): 14 nM; Efficacy [16]: 70%; EC50 (Cell line [12]): 45 nM; EC50 (Cell line [13]): 5.4 nM; EC50 (Cell line [14]): 3.4 nM; Efficacy (Cell line [15]): 71% |
| COc1cccc2c1-c1ccc3c(c1C(C1C=CCC1)O2)C(C)=CC(C)(C)N3 (centres undefined) |  |  | 2200 nM |  |
| C=C(COC(C)=O)CC1Oc2cccc(OC)c2-c2ccc3c(c21)C(C)=CC(C)(C)N3 (centres undefined) | 310 nM | 141 nM | > 5000 nM |  |
| COc1cccc2c1-c1ccc3c(c1C(C1/C=C\CCCCC1)O2)C(C)=CC(C)(C)N3 (centres undefined) |  |  | > 5000 nM |  |
| COc1cccc2c1-c1ccc3c(c1C(CC1=CCCCC1)O2)C(C)=CC(C)(C)N3 (centres undefined) |  |  | > 5000 nM |  |
| COc1cccc2c1-c1ccc3c(c1C(CC=C(F)F)O2)C(C)=CC(C)(C)N3 (centres undefined) | 76 nM | 20 nM | 2300 nM |  |
| C=CC(C)(C)C1Oc2cccc(OC)c2-c2ccc3c(c21)C(C)=CC(C)(C)N3 (centres undefined) | > 5000 nM | > 5000 nM | > 5000 nM |  |
| COc1c(O)ccc2c1-c1ccc3c(c1[C@H]([C@H]1C=C(C)CCC1)O2)C(C)=CC(C)(C)N3 |  |  | 52 nM | IC50 (Progesterone receptor): 210 nM; Efficacy [16]: 190% |
| COc1c(O)ccc2c1-c1ccc3c(c1[C@H]([C@@H]1C=C(C)CCC1)O2)C(C)=CC(C)(C)N3 |  |  | 11.4 nM | IC50 (Progesterone receptor): 7.1 nM; Efficacy [16]: 260% |
| COc1cccc2c1-c1ccc3c(c1C(C1C=CCCC1)O2)C(C)=CC(C)(C)N3 (centres undefined) | 13 nM | 21 nM | 2400 nM |  |
| COc1cccc2c1-c1ccc3c(c1C(C1C=CCCCC1)O2)C(C)=CC(C)(C)N3 (centres undefined) |  |  | > 5000 nM |  |
| COc1cccc2c1-c1ccc3c(c1[C@H]([C@H]1C=C(C)CCC1)O2)C(C)=CC(C)(C)N3 | 40 nM | 19 nM | 710 nM | EC50 (Cell line [4]): 640 nM; EC50 (Cell line [5]): 110 nM; Efficacy (Cell line [7]): 82%; Efficacy (Cell line [8]): 95%; Efficacy (Cell line [9]): 49%; Efficacy (Cell line [10]): 26%; Efficacy (Cell line [11]): 89%; Efficacy [16]: 13%; EC50 (Cell line [12]): 62 nM; EC50 (Cell line [13]): 35 nM; EC50 (Cell line [14]): 32 nM; Efficacy (Cell line [15]): 38% |

Further lines, with some results ahead:

| IC50 (Glucocorticoid receptor [1]) | IC50 (Glucocorticoid receptor [2]) | Activity [3] | SMILES | further results |
| --- | --- | --- | --- | --- |
| 240 nM | 110 nM | > 5000 nM | C=C(Br)CC1Oc2cccc(OC)c2-c2ccc3c(c21)C(C)=CC(C)(C)N3 (centres undefined) |  |
| 89 nM | 88 nM | > 5000 nM | CC/C=C\CC1Oc2cccc(OC)c2-c2ccc3c(c21)C(C)=CC(C)(C)N3 (centres undefined) |  |
|  |  | 1800 nM | C=CCC1Oc2cccc(OC)c2-c2ccc3c(c21)C(C)=CC(C)(C)N3 (stereo in doubt; 4a) |  |
| 66 nM | 42 nM | > 5000 nM | C=C(C)CC1Oc2cccc(OC)c2-c2ccc3c(c21)C(C)=CC(C)(C)N3 (centres undefined) |  |
|  |  | 1300 nM | C=CCC1Oc2cccc(OC)c2-c2ccc3c(c21)C(C)=CC(C)(C)N3 (stereo in doubt; (-)4a) |  |
| 150 nM | 38 nM | 2100 nM | C/C=C/CC1Oc2cccc(OC)c2-c2ccc3c(c21)C(C)=CC(C)(C)N3 (centres undefined) |  |
| > 5000 nM | 23 nM | 1600 nM | COc1cccc2c1-c1ccc3c(c1C(CC=C(C)C)O2)C(C)=CC(C)(C)N3 (centres undefined) |  |
| 310 nM | 141 nM | > 5000 nM | C=C(CO)CC1Oc2cccc(OC)c2-c2ccc3c(c21)C(C)=CC(C)(C)N3 (centres undefined) |  |
| 110 nM | 40 nM | > 5000 nM | C=CC(C)C1Oc2cccc(OC)c2-c2ccc3c(c21)C(C)=CC(C)(C)N3 (centres undefined) |  |
| 14 nM | 6.9 nM |  | C=CCC1Oc2cccc(OC)c2-c2ccc3c(c21)C(C)=CC(C)(C)N3 (stereo in doubt; (-)4a) [AL-43] | EC50 (Cell line [4]): 160 nM; EC50 (Cell line [5]): 40 nM; Efficacy (Cell line [7]): 83%; Efficacy (Cell line [9]): 71%; Efficacy (Cell line [10]): 82%; Efficacy (Cell line [11]): 77%; EC50 (Cell line [12]): 30 nM; EC50 (Cell line [14]): 37 nM |
| 220 nM | 87 nM | > 5000 nM | COC(=O)/C=C/CC1Oc2cccc(OC)c2-c2ccc3c(c21)C(C)=CC(C)(C)N3 (centres undefined) |  |
| 33 nM | 13 nM |  | C=CCC1Oc2cccc(OC)c2-c2ccc3c(c21)C(C)=CC(C)(C)N3 (stereo in doubt; 4a) [AL-43] |  |
| 39 nM | 23 nM | 1200 nM | C/C=C\CC1Oc2cccc(OC)c2-c2ccc3c(c21)C(C)=CC(C)(C)N3 (centres undefined) |  |
| > 5000 nM | 150 nM | > 5000 nM | COc1cccc2c1-c1ccc3c(c1C(C/C=C/CO)O2)C(C)=CC(C)(C)N3 (centres undefined) |  |
